Assay results from ChEMBL document CHEMBL3808372, “Identification of quinones as novel PIM1 kinase inhibitors” (Bioorg Med Chem Lett, 2016).

Experiments:
Set-up in all cases: scale not given: the % may be the effect or the level left
[1] = biological target: Insulin-like growth factor 1 receptor (Homo sapiens) (UniProt P08069); assay: Inhibition of human IGF1R (972 to 1294 amino acid residues) assessed as enzyme activity at 10 uM by KINOMEScan assay expressed in bacterial system assessed as enzyme activity at 10 uM by KINOMEScan assay
Procedure, shortened: (§1)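 Commercial KINOMEscan binding panel of 100 kinases, test compound at 10 μM. Results are primary-screen binding interactions expressed as % Ctrl = (test compound signal − positive control signal)/(negative control signal − positive control signal) × 100. Lower % Ctrl means stronger binding.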

[2] = biological target: RAF proto-oncogene serine/threonine-protein kinase (Homo sapiens) (UniProt P04049); assay: Inhibition of human RAF1 (330 to 640 amino acid residues) expressed in bacterial system assessed as enzyme activity at 10 uM by KINOMEScan assay; procedure, shortened: as §1
[3] = biological target: Insulin receptor (Homo sapiens) (UniProt P06213); assay: Inhibition of human INSR (997 to 1318 amino acid residues) assessed as enzyme activity at 10 uM by KINOMEScan assay
Procedure, shortened: (§2)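 Competition binding screen on a 100-kinase KINOMEscan panel, compound tested at a single 10 μM concentration. Primary binding read-out expressed as % Ctrl = (test compound signal − positive control signal)/(negative control signal − positive control signal) × 100, with lower values meaning stronger binding.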

[4] = test system: Mast/stem cell growth factor receptor Kit (Homo sapiens), P10721 [D816V]; assay: Inhibition of human KIT D816V mutant (571 to 952 amino acid residues) expressed in bacterial system assessed as enzyme activity at 10 uM by KINOMEScan assay; procedure, shortened: as §1
[5] = biological target: MAP kinase-interacting serine/threonine-protein kinase 1 (Homo sapiens) (UniProt Q9BUB5); assay: Inhibition of full length human MKNK1 assessed as enzyme activity at 10 uM by KINOMEScan assay; procedure, shortened: as §2
[6] = biological target: MAP/microtubule affinity-regulating kinase 3 (Homo sapiens) (UniProt P27448); assay: Inhibition of full length human MARK3 expressed in bacterial system assessed as enzyme activity at 10 uM by KINOMEScan assay; procedure, shortened: as §1
[7] = biological target: Serine/threonine-protein kinase RIO2 (Homo sapiens) (UniProt Q9BVS4); assay: Inhibition of human RIOK2 (1 to 313 amino acid residues) assessed as enzyme activity at 10 uM by KINOMEScan assay; procedure, shortened: as §1
[8] = biological target: Mitogen-activated protein kinase kinase kinase 4 (Homo sapiens) (UniProt Q9Y6R4); assay: Inhibition of human MAP3K4 (1319 to 1608 amino acid residues) expressed in bacterial system assessed as enzyme activity at 10 uM by KINOMEScan assay; procedure, shortened: as §1
[9] = biological target: Serine/threonine-protein kinase pim-3 (Homo sapiens) (UniProt Q86V86); assay: Inhibition of human PIM3 (16 to 317 amino acid residues) expressed in bacterial system assessed as enzyme activity at 10 uM by KINOMEScan assay
Procedure, shortened: (§3)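 Single-concentration competition binding screen (KINOMEscan) across a 100-kinase panel at 10 μM. Primary binding read-out is reported as % of control: (test signal − positive-control signal)/(negative-control signal − positive-control signal) × 100. Lower values indicate stronger binding.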

[10] = biological target: High affinity nerve growth factor receptor (Homo sapiens) (UniProt P04629); assay: Inhibition of human TRKA (475 to 790 amino acid residues) assessed as enzyme activity at 10 uM by KINOMEScan assay; procedure, shortened: as §1
[11] = biological target: Focal adhesion kinase 1 (Homo sapiens) (UniProt Q05397); assay: Inhibition of human FAK (402 to 696 amino acid residues) assessed as enzyme activity at 10 uM by KINOMEScan assay expressed in bacterial system assessed as enzyme activity at 10 uM by KINOMEScan assay; procedure, shortened: as §2
[12] = biological target: Activin receptor type-1B (Homo sapiens) (UniProt P36896); assay: Inhibition of human ACVR1B (187 to 505 amino acid residues) expressed in bacterial system assessed as enzyme activity at 10 uM by KINOMEScan assay; procedure, shortened: as §2
[13] = biological target: Protein kinase C epsilon type (Homo sapiens) (UniProt Q02156); assay: Inhibition of human PRKCE (378 to 737 amino acid residues) assessed as enzyme activity at 10 uM by KINOMEScan assay; procedure, shortened: as §3
[14] = biological target: Receptor-type tyrosine-protein kinase FLT3 (Homo sapiens) (UniProt P36888); assay: Inhibition of human FLT3 (646 to 1225 amino acid residues) assessed as enzyme activity at 10 uM by KINOMEScan assay expressed in bacterial system assessed as enzyme activity at 10 uM by KINOMEScan assay; procedure, shortened: as §2
[15] = biological target: Tyrosine-protein kinase JAK3 (Homo sapiens) (UniProt P52333); assay: Inhibition of human JAK3 JH1 catalytic domain (781 to 1124 amino acid residues) assessed as enzyme activity at 10 uM by KINOMEScan assay; procedure, shortened: as §2
[16] = biological target: 3-phosphoinositide-dependent protein kinase 1 (Homo sapiens) (UniProt O15530); assay: Inhibition of full length human PDPK1 expressed in bacterial system assessed as enzyme activity at 10 uM by KINOMEScan assay; procedure, shortened: as §2
[17] = biological target: cAMP-dependent protein kinase catalytic subunit alpha (Homo sapiens) (UniProt P17612); assay: Inhibition of human PKAC-alpha (10 to 351 amino acid residues) expressed in bacterial system assessed as enzyme activity at 10 uM by KINOMEScan assay; procedure, shortened: as §3
[18] = biological target: Cyclin-dependent kinase 7 (Homo sapiens) (UniProt P50613); assay: Inhibition of full length human CDK7 assessed as enzyme activity at 10 uM by KINOMEScan assay; procedure, shortened: as §2
[19] = biological target: Casein kinase I isoform delta (Homo sapiens) (UniProt P48730); assay: Inhibition of full length human CSNK1D expressed in bacterial system assessed as enzyme activity at 10 uM by KINOMEScan assay system assessed as enzyme activity at 10 uM by KINOMEScan assay; procedure, shortened: as §2
[20] = biological target: Glycogen synthase kinase-3 beta (Homo sapiens) (UniProt P49841); assay: Inhibition of full length human GSK3B assessed as enzyme activity at 10 uM by KINOMEScan assay; procedure, shortened: as §2
[21] = biological target: TGF-beta receptor type-1 (Homo sapiens) (UniProt P36897); assay: Inhibition of human TGFBR1 (179 to 503 amino acid residues) expressed in bacterial system assessed as enzyme activity at 10 uM by KINOMEScan assay; procedure, shortened: as §1
[22] = biological target: Phosphatidylinositol 4,5-bisphosphate 3-kinase catalytic subunit gamma isoform (Homo sapiens) (UniProt P48736); assay: Inhibition of human PIK3CG (144 to 1102 amino acid residues) assessed as enzyme activity at 10 uM by KINOMEScan assay; procedure, shortened: as §3
[23] = biological target: Serine/threonine-protein kinase ULK2 (Homo sapiens) (UniProt Q8IYT8); assay: Inhibition of human ULK2 (1 to 301 amino acid residues) assessed as enzyme activity at 10 uM by KINOMEScan assay; procedure, shortened: as §3
[24] = test system: Serine/threonine-protein kinase B-raf (Homo sapiens), P15056 [V600E]; assay: Inhibition of human BRAF V600E mutant (429 to 741 amino acid residues) assessed as enzyme activity at 10 uM by KINOMEScan assay; procedure, shortened: as §2
[25] = biological target: Dual specificity tyrosine-phosphorylation-regulated kinase 1B (Homo sapiens) (UniProt Q9Y463); assay: Inhibition of full length human DYRK1B expressed in bacterial system assessed as enzyme activity at 10 uM by KINOMEScan assay; procedure, shortened: as §2

Sequence of Insulin-like growth factor 1 receptor (Homo sapiens) (P08069 31-736 limits assumed): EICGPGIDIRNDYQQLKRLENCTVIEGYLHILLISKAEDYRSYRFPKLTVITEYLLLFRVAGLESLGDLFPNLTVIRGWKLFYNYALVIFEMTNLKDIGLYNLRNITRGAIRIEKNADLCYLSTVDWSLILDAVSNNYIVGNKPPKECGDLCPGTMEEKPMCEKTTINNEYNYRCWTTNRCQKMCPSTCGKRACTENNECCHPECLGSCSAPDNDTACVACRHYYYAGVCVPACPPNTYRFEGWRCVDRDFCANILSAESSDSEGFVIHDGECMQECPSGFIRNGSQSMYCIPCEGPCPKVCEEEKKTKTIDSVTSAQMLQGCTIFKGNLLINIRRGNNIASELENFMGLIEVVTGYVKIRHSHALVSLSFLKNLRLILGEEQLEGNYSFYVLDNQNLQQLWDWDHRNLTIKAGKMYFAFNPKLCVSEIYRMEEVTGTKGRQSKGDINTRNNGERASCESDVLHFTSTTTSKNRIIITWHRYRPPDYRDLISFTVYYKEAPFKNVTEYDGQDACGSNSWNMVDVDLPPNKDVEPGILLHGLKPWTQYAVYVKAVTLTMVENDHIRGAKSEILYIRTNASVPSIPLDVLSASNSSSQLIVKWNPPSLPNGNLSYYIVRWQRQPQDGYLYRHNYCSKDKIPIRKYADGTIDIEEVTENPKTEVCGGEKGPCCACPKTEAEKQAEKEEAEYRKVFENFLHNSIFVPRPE
Sequence of Insulin-like growth factor 1 receptor (Homo sapiens) (P08069 741-1367 limits assumed): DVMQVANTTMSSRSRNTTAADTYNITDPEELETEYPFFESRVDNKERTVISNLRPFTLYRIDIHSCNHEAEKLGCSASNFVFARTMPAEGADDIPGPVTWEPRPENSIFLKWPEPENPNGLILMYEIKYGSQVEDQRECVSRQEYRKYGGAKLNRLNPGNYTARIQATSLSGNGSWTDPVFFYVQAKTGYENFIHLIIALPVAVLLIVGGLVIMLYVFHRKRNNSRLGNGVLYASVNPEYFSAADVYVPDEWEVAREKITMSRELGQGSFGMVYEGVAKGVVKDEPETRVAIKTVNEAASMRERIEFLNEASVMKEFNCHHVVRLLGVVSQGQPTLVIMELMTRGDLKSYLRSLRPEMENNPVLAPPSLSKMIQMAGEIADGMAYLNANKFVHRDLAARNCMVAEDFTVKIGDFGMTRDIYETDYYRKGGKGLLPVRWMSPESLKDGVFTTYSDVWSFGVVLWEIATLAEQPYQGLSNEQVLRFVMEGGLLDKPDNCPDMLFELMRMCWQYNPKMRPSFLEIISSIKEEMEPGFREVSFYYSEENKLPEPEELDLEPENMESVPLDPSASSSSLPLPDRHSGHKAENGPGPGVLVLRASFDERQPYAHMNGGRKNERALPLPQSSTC
Sequence of Casein kinase I isoform delta (Homo sapiens) (P48730 whole entry, looked up, canonical isoform): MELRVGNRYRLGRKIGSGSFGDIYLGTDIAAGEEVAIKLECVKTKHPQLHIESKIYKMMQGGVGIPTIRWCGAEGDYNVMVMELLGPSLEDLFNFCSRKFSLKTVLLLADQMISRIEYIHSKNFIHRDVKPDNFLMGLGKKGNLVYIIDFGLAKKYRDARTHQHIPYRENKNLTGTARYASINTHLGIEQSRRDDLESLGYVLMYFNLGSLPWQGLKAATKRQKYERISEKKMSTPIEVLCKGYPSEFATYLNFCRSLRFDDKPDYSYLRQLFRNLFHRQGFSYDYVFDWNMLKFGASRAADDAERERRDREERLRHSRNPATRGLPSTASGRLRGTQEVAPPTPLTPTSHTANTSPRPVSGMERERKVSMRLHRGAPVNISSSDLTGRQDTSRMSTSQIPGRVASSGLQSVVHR
Sequence of TGF-beta receptor type-1 (Homo sapiens) (P36897 whole entry, the tested form may be a part, canonical isoform): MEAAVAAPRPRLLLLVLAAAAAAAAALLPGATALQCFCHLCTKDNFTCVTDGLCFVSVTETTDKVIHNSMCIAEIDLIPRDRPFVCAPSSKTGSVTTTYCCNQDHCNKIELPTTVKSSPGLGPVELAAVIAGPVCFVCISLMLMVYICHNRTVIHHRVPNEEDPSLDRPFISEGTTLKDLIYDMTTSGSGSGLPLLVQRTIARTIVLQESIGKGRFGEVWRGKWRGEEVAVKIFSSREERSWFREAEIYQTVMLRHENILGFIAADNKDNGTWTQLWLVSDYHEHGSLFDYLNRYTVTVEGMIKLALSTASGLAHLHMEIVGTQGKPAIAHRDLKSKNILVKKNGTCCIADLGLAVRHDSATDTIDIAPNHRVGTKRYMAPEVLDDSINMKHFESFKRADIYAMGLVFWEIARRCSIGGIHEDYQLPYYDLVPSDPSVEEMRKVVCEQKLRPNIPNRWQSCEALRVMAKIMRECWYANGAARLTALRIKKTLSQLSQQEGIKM
Sequence of Serine/threonine-protein kinase B-raf (Homo sapiens), P15056 [V600E] (P15056 whole entry V600E, the tested form may be a part): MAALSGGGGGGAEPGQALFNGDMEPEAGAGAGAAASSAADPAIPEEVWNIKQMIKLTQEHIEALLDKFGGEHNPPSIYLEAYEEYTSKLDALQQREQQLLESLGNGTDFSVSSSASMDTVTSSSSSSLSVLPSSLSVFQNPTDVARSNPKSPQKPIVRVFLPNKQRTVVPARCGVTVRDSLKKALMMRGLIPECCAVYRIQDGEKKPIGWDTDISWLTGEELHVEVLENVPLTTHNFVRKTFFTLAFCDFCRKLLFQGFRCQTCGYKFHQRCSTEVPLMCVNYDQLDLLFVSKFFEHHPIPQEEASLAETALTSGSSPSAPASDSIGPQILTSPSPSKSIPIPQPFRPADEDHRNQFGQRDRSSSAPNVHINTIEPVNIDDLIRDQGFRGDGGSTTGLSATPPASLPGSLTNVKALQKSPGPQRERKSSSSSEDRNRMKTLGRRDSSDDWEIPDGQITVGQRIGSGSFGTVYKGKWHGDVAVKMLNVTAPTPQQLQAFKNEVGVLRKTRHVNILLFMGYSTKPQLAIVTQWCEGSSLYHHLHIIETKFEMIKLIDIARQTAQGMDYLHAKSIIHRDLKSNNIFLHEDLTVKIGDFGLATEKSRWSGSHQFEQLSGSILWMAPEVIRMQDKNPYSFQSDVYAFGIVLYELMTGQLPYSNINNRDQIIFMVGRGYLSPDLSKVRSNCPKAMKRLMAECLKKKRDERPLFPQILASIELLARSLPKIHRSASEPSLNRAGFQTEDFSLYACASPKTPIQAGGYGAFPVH
Sequence of MAP kinase-interacting serine/threonine-protein kinase 1 (Homo sapiens) (Q9BUB5 whole entry, looked up): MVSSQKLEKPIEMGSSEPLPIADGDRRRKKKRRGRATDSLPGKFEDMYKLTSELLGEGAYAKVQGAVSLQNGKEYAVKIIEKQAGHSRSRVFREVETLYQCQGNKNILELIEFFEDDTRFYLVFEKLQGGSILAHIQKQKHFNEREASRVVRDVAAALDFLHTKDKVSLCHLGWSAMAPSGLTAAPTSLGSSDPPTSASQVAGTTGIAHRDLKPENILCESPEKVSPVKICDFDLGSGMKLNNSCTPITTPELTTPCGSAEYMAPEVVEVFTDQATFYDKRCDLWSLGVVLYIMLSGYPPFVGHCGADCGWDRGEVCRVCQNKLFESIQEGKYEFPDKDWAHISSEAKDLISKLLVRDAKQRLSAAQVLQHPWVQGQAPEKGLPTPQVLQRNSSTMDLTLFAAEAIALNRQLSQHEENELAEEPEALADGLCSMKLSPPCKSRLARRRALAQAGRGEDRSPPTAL
Sequence of Serine/threonine-protein kinase ULK2 (Homo sapiens) (Q8IYT8 whole entry, the tested form may be a part): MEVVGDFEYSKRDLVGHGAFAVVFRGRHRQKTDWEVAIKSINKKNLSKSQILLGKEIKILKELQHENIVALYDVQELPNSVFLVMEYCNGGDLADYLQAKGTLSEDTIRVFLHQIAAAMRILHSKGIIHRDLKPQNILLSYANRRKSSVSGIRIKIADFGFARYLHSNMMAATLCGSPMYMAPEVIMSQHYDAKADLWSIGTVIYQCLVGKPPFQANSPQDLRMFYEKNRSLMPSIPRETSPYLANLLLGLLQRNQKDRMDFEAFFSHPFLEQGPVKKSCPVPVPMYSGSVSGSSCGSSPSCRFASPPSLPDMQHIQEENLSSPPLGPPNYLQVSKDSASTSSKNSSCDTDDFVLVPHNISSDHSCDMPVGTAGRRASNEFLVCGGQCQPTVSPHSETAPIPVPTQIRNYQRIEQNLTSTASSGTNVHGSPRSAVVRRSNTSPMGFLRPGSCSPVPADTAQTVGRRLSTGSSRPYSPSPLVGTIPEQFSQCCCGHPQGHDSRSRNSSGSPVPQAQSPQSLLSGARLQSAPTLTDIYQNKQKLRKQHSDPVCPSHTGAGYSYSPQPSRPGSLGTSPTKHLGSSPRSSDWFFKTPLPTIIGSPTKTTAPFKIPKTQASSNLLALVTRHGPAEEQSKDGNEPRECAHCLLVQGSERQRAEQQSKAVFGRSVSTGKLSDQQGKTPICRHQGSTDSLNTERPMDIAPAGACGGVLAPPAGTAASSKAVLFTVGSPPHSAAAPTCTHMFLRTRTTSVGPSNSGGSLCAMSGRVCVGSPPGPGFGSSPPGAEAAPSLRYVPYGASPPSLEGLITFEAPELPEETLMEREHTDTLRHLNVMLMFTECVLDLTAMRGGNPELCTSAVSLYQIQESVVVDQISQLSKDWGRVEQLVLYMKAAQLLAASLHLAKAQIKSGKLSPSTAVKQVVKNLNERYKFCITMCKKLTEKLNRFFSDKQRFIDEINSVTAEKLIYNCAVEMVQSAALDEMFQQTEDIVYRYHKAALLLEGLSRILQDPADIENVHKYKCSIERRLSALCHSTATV
Sequence of Glycogen synthase kinase-3 beta (Homo sapiens) (P49841 whole entry, looked up, the tested form may be a part): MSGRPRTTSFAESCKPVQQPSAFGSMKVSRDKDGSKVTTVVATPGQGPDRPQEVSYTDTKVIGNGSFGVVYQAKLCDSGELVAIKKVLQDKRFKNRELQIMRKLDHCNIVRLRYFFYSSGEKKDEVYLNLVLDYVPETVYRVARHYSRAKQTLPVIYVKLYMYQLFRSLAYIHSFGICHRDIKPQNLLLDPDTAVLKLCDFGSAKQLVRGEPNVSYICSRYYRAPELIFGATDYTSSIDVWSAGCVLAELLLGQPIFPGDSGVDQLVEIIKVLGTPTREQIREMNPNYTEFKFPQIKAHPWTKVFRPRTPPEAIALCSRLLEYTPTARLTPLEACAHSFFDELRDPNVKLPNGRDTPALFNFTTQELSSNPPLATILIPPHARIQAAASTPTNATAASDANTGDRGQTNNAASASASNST

## O=C1C2=C(C(=O)c3c(O)ccc(O)c31)[C@@H](O)[C@@H](O)[C@@H](O)C2
[1]
  Activity: 100%
[2]
  Activity: 100%
[3]
  Activity: 97%
[4]
  Activity: 100%
[5]
  Activity: 45%
[6]
  Activity: 100%
[7]
  Activity: 86%
[8]
  Activity: 100%
[9]
  Activity: 36%
[10]
  Activity: 78%
[11]
  Activity: 95%
[12]
  Activity: 90%
[13]
  Activity: 92%
[14]
  Activity: 84%
[15]
  Activity: 61%
[16]
  Activity: 87%
[17]
  Activity: 84%
[18]
  Activity: 88%
[19]
  Activity: 30%
[20]
  Activity: 85%
[21]
  Activity: 100%
[22]
  Activity: 68%
[23]
  Activity: 88%
[24]
  Activity: 70%
[25]
  Activity: 53%
